The text below walks through data of publication PMC11959361 (RSC Advances, 2025).

One may read the IC50 as the concentration at which inhibition is half-maximal.

The test system of assay [1] is MCF7 (human breast cancer) cell line. Kind of assay: MTT cytotoxicity assay, MCF7. The assay is classed as cell-based. The conditions noted are these: MCF7, 24 h. The procedure, abridged: (§1)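 Cells seeded at 5000 per well in Eagle's MEM with 10% fetal calf serum, 2 mM L-glutamine, penicillin and streptomycin, then held 24 h at 37 °C, 5% CO2. Serial concentrations of test compound in DMSO were added for 24 h, with PTX and DOX as references. MTT was added for 4 h at 37 °C. Formazan was dissolved in ethanol and read at 570 nm. Percent inhibition was computed against control and blank.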

Assay [2] concerns C26 (colon carcinoma) cell line. Kind of assay: MTT cytotoxicity assay, C26. The conditions noted are these: 24 h. The assay is classed as cell-based. A digest of the protocol: as §1
A general note: Tetrazolium dyes change colour on reduction, which living cells bring about.

For assay [3], the system named is BAEC (bovine aorta endothelial) normal cell line. Description: MTT cytotoxicity assay, BAEC normal cells. The assay is classed as cell-based. The note with it: 24 h with compound, IC50 ± SEM. A digest of the protocol:
as §1

For the next assay, the system named is MCF7 and C26 cell lines. Kind of assay: MTT cytotoxicity, stated over both cancer cell lines together. The assay is classed as cell-based. The note with it: Homo sapiens, MCF7, read-out: IC50 over MCF7 and C26. The procedure, abridged:
as §1

For assay [4], the system named is MCF7, A549 (non-small cell lung cancer) and HDFs (non-cancerous human dermal fibroblasts). The note with it: doxorubicin value compared for healthy cells ref 20; cited from earlier work.

Regarding `Clc1ccc(Nc2nc(Cl)nc(Cl)n2)cc1` [1a, 4,6-Dichloro-N-(4-chlorophenyl)-1,3,5-triazin-2-amine], the values for the IC50 in assay [1] and in assay [2] were 5.35 ± 1.05 µM and 13.5 ± 0.24 µM, respectively.

On to `Fc1ccc(Nc2nc(Cl)nc(Cl)n2)cc1` [1b, 4,6-Dichloro-N-(4-fluorophenyl)-1,3,5-triazin-2-amine], for which the figures for the IC50 in assay [1] and in assay [2] were 7.89 ± 1.8 µM and 9.1 ± 0.61 µM, respectively.

`COc1ccc(Nc2nc(Cl)nc(Cl)n2)cc1` [1c, 4,6-Dichloro-N-(4-methoxyphenyl)-1,3,5-triazin-2-amine]: the IC50 in assay [1] came out at 1.77 ± 0.05 µM; in assay [2], 9.89 ± 0.17 µM.

As to `Cc1ccc(Nc2nc(Cl)nc(Cl)n2)cc1` [1d, 4,6-Dichloro-N-(p-tolyl)-1,3,5-triazin-2-amine], the IC50 was determined as 0.2 ± 0.11 µM in assay [1] and 9.99 ± 0.59 µM in assay [2].

With `O=[N+]([O-])c1ccc(Nc2nc(Cl)nc(Cl)n2)cc1` [1e, 4,6-Dichloro-N-(4-nitrophenyl)-1,3,5-triazin-2-amine], the results for the IC50 in assay [1] and in assay [2] were 10.3 ± 1.51 µM and 48.3 ± 1.94 µM, respectively.

On to `Clc1ccc(Nc2nc(N3CCCCC3)nc(N3CCCCC3)n2)cc1` [2a, N-(4-Chlorophenyl)-4,6-di(piperidin-1-yl)-1,3,5-triazin-2-amine], for which the IC50 worked out at 49 ± 3.16 µM in assay [3] (Bos taurus, BAEC, 24 h); 23.6 ± 2.56 µM in assay [1]; 47.5 ± 2.86 µM in assay [2].

Take `Fc1ccc(Nc2nc(N3CCCCC3)nc(N3CCCCC3)n2)cc1` [2b, N-(4-Fluorophenyl)-4,6-di(piperidin-1-yl)-1,3,5-triazin-2-amine]: the IC50 in assay [3] (Bos taurus, BAEC, 24 h) came to 21.2 ± 2.4 µM; in assay [1], 32.9 ± 4.23 µM; in assay [2] it was 33.6 ± 1.86 µM.

For the compound `COc1ccc(Nc2nc(N3CCCCC3)nc(N3CCCCC3)n2)cc1` [2c, N-(4-Methoxyphenyl)-4,6-di(piperidin-1-yl)-1,3,5-triazin-2-amine], the IC50 in assay [3] (Bos taurus, BAEC, 24 h) is 15.1 ± 1.98 µM; in assay [1], 50.9 ± 8.54 µM; in assay [2], 99.4 ± 14.1 µM.

For `Cc1ccc(Nc2nc(N3CCCCC3)nc(N3CCCCC3)n2)cc1` [2d, 4,6-Di(piperidin-1-yl)-N-(p-tolyl)-1,3,5-triazin-2-amine], the IC50 came out at 1.84 ± 0.64 µM in assay [3] (Bos taurus, BAEC, 24 h); 6.54 ± 1.16 µM in assay [1]; 0.38 ± 0.23 µM in assay [2].

In the case of `O=[N+]([O-])c1ccc(Nc2nc(N3CCCCC3)nc(N3CCCCC3)n2)cc1` [2e, N-(4-Nitrophenyl)-4,6-di(piperidin-1-yl)-1,3,5-triazin-2-amine], the IC50 in assay [3] (Bos taurus, BAEC, 24 h) was found to be 315 ± 9.53 µM; in assay [1], 26.1 ± 1.86 µM; in assay [2] it was 8.28 ± 1.9 µM.

In the case of `Clc1ccc(Nc2nc(N3CCOCC3)nc(N3CCOCC3)n2)cc1` [3a, N-(4-Chlorophenyl)-4,6-dimorpholino-1,3,5-triazin-2-amine], the IC50 in assay [3] (Bos taurus, BAEC, 24 h) was 41.2 ± 2.55 µM; in assay [1], 42.4 ± 4.48 µM; in assay [2], 1.21 ± 0.47 µM.

As to `Fc1ccc(Nc2nc(N3CCOCC3)nc(N3CCOCC3)n2)cc1` [3b, N-(4-Fluorophenyl)-4,6-dimorpholino-1,3,5-triazin-2-amine], the IC50 came to 7.98 ± 0.97 µM in assay [3] (Bos taurus, BAEC, 24 h); 6.19 ± 1.2 µM in assay [1]; 24.5 ± 0.86 µM in assay [2].

As to `COc1ccc(Nc2nc(N3CCOCC3)nc(N3CCOCC3)n2)cc1` [3c, N-(4-Methoxyphenyl)-4,6-dimorpholino-1,3,5-triazin-2-amine], the IC50 in assay [3] (Bos taurus, BAEC, 24 h) is 2.01 ± 0.59 µM; in assay [1] it was 43.5 ± 4.23 µM; in assay [2], 76.8 ± 8.45 µM.

With `Cc1ccc(Nc2nc(N3CCOCC3)nc(N3CCOCC3)n2)cc1` [3d, 4,6-Dimorpholino-N-(p-tolyl)-1,3,5-triazin-2-amine], the IC50 in assay [3] (Bos taurus, BAEC, 24 h) was found to be 0.57 ± 0.24 µM; in assay [1], 22.3 ± 1.49 µM; in assay [2] it was 16.3 ± 2.22 µM.

With `O=[N+]([O-])c1ccc(Nc2nc(N3CCOCC3)nc(N3CCOCC3)n2)cc1` [3e, 4,6-Dimorpholino-N-(4-nitrophenyl)-1,3,5-triazin-2-amine], the IC50 in assay [3] was 86.3 ± 6.79 µM; in assay [3] (Bos taurus, BAEC, 24 h), 86.2 µM; in assay [1], 13.7 ± 1.96 µM; in assay [2] it was 14.7 ± 1.7 µM.

For the compound `COc1cccc2c1C(=O)c1c(O)c3c(c(O)c1C2=O)C[C@@](O)(C(=O)CO)C[C@@H]3O[C@H]1C[C@H](N)[C@H](O)[C@H](C)O1` [DOX, Doxorubicin, reference compound], the 50% inhibitory concentration (IC50) is 8.06 to 10.5 µM in the assay with MCF7 and C26 cell lines; 4.79 ± 0.53 µM in assay [3] (Bos taurus, BAEC, 24 h); 10.5 ± 0.86 µM in assay [1]; 0.42 µM in assay [4]; 8.06 ± 1.02 µM in assay [2].

With `CC(=O)O[C@H]1C(=O)[C@@]2(C)[C@H]([C@H](OC(=O)c3ccccc3)[C@]3(O)C[C@H](OC(=O)[C@H](O)[C@@H](NC(=O)c4ccccc4)c4ccccc4)C(C)=C1C3(C)C)[C@]1(OC(C)=O)CO[C@@H]1C[C@@H]2O` [PTX, Paclitaxel, reference compound], the IC50 with MCF7 and C26 cell lines was 2.35 to 4.32 µM; in assay [3] (Bos taurus, BAEC, 24 h), 2.67 ± 0.41 µM; in assay [1], 2.35 ± 0.14 µM; in assay [2] it was 4.32 ± 0.52 µM.
